In paper PMC5320539 (ACS Chemical Biology, 2016):
Entries after “also recorded” stand apart in the source; their conditions may differ. Like-named read-outs stand apart in the source and are kept apart here. Positions of bridges follow the written chain, without caps; N, C: chain ends. Non-standard residues stand in square brackets, D forms with d. Residues, ends and D or L forms follow the SMILES beside them. No end group written: not given here. *: point of attachment. S5 = C=CCCC[C@](C)(N)C(=O)O; code λ = not defined here; Dap = NC[C@H](N)C(=O)O; ClAc = O=C(CCl)*

B2: hBfl-1ΔTm(1–149) (domain or fragment)
chain: MTDCEFGYIYRLAQDYLQCVLQIPQPGSGPSKTSRVLQNVAFSVQKEVEKNLKSCLDNVNVVSVDTARTLFNQVMEKEFEDGIINWGRIVTIFAFEGILIKKLLRQQIAPDVDTYKEISYFVAEFIMNNTGEWIRQNGGWENGFVKKFE

Columns and labels:
primary CLL cells = format: cell-based, human; settings: primary CLL cells alone or cocultured with stroma-NK-tert cells, 48 h
In short: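 Primary CLL cells were taken as PBMC from heparinized patient blood by Ficoll density gradient, using samples >95% CD5+/CD19+. They were cultured in RPMI with 10% heat-inactivated FBS at 3 × 10^5 cells/well, 37 °C, 5% CO2, alone or on bone-marrow NK-tert stroma ([…]), with test compound for 48 h. Cells were gated CD19/CD5 (4 °C, 30 min), stained with DiOC6 (30 min, 37 °C), and analysed by flow cytometry as % SIA.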

hBfl-1 [1] = biological target: T1, hBfl-1 (Homo sapiens, UniProt Q16548); test: DELFIA displacement of biotinylated BID BH3 peptide from hBfl-1; format: binding; settings: hBfl-1 versus hMcl-1
T1 sequence (Q16548 with tags, fused parts or gaps): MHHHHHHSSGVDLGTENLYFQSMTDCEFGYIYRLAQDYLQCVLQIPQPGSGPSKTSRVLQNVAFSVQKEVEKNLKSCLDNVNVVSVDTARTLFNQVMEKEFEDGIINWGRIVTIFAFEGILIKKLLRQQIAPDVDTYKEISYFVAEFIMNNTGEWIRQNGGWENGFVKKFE

hBfl-1 [2] = biological target: T1, hBfl-1; test: Covalent adduct formation by SDS gel electrophoresis; format: binding; settings: hBfl-1 10 μM, equimolar peptide, 15 min to 2 h
In short: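 Synthetic peptide and human Bcl-2 family protein were incubated together at equimolar 10 μM. hBfl-1 (10 μM) was sampled with or without peptide at 15 min, 30 min, 1 h and 2 h. Samples were resolved by SDS-PAGE and stained with Coomassie.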

[3] = biological target: Recombinant hBcl-2 protein (human); test: DELFIA displacement assay
[4] = biological target: Bcl-xL ΔTM (Bcl-xL deletion mutant lacking the transmembrane domain) (human); test: DELFIA displacement assay
hBfl-1 [5] = biological target: T1, hBfl-1; test: Isothermal titration calorimetry against hBfl-1; format: binding; settings: VP-ITC, reverse fashion (protein titrated into compound), 25 °C, PBS + 10% DMSO
hBfl-1ΔTm(1–149) [6] = biological target: B2; test: DELFIA displacement assay
[7] = biological target: T2, hMcl-1 (172–323) (human), Q07820; test: DELFIA displacement assay
T2 chain: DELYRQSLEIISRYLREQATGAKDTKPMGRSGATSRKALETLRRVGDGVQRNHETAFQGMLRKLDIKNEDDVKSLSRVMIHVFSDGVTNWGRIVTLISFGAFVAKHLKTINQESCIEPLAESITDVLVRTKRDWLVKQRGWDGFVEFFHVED

[8] = biological target: Recombinant hBcl-2 protein (human); test: DELFIA displacement assay; remark: listed apart in the source
[9] = biological target: Bcl-xL ΔTM (Bcl-xL deletion mutant lacking the transmembrane domain) (human); test: DELFIA displacement assay; remark: listed apart in the source
hBfl-1ΔTm(1–149) (human) = biological target: T3, hBfl-1ΔTm(1–149) (human); test: DELFIA displacement assay
T3 chain: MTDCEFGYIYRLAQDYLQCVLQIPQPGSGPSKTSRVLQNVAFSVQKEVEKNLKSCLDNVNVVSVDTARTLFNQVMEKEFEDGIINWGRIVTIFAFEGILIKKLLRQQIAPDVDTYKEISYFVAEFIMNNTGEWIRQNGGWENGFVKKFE

[10] = biological target: 130E7 (covalent hBIM derived BH3 peptide, Ac-λ…-NH2) (human); test: ITC
hMcl-1 (172–323) = hMcl-1 (172–323) (human, UniProt Q07820 172-323); test: DELFIA displacement assay
hBfl-1ΔTm(1–149) [11] = biological target: B2; test: ITC
[12] = biological target: T4, biotin-BID (Biotin-lc-EDIIRNIARHLAQVGDSMDR-NH2) (N-terminal biotin-lc (aminohexanoic acid); C-terminal amide); test: DELFIA displacement assay
T4 peptide: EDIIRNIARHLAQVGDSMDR

`Nc1nc(F)nc2c1ncn2[C@@H]1O[C@H](CO)[C@@H](O)[C@@H]1O` [fludarabine] was tested, and the “single agent activity (% SIA), in words” value (primary CLL cells) was “limited activity”.

Ac-CATQLRRFGDKLNFRQKLLN-NH2 [hNOXA] was tested, and the “increased affinity for hBfl-1 over hMcl-1” value (hBfl-1 [1]) was “over 2 orders of magnitude” and the “covalent complex with hBfl-1 (SDS-PAGE, Coomassie)” value (hBfl-1 [2]) was “formed a covalent complex”.

With `COc1cc([C@@H]2c3cc4c(cc3[C@@H](O[C@@H]3O[C@@H]5CO[C@@H](C)O[C@H]5[C@H](O)[C@H]3O)[C@H]3COC(=O)[C@H]23)OCO4)cc(OC)c1O` [etoposide] the “single agent activity (% SIA), in words” value (primary CLL cells) was “limited activity”.

NOXA B (Ac-…-NH2) (peptide) was tested, and the IC50 [3] was greater than 1000 nM and the IC50 [4] was greater than 1000 nM.

In the case of NOXA A (Ac-…-NH2) (peptide), the IC50 [3] is reported as greater than 1000 nM and the IC50 [4] is reported as greater than 1000 nM.

With `CC[C@H](C)[C@H](NC(=O)[C@H](CNC(=O)CCl)NC(C)=O)C(=O)N[C@@H](C)C(=O)N[C@@H](CCC(N)=O)C(=O)N[C@@H](CCC(=O)O)C(=O)N[C@@H](CC(C)C)C(=O)N[C@@H](CCCNC(=N)N)C(=O)N[C@@]1(C)CCC/C=C\CCC[C@@](C)(C(=O)N[C@@H](Cc2ccccc2)C(=O)N[C@@H](CC(N)=O)C(=O)N[C@@H](C)C(=O)N[C@@H](Cc2ccc(O)cc2)C(=O)N[C@@H](Cc2ccc(O)cc2)C(=O)N[C@@H](C)C(=O)N[C@@H](CCCNC(=N)N)C(=O)N[C@@H](CCCNC(=N)N)C(N)=O)NC(=O)[C@H](CC(=O)O)NC(=O)CNC(=O)[C@H]([C@@H](C)CC)NC1=O` [130D11] (Ac-[Dap](ClAc)IAQELR[S5]IGD[S5]FNAYYARR-NH2; staple (Z) 8-12) the “ITC KD hBfl-1” value (hBfl-1 [5]) was “not detected; also recorded: no significant binding”.

Ac-PADLKDECAQLRRIGDKVNL-NH2 [NOXA B (Ac-PADLKDECAQLRRIGDKVNL-NH2)] was tested, and the IC50 (hBfl-1ΔTm(1–149) [6]) was 431 nM.

In the case of Ac-[code λ]ATQLRRFGDKLNFRQKLLN-NH2 (reading uncertain) [λ_hNOXA (Ac-λ…-NH2)], the IC50 [7] is reported as 233 nM, the IC50 [8] is reported as greater than 1000 nM and the IC50 [9] is reported as greater than 1000 nM. For the same molecule, the IC50 (hBfl-1ΔTm(1–149) (human)) was 287 nM.

B1: hMcl-1 (172-323), Q07820 172-323 (domain or fragment)
chain: DELYRQSLEIISRYLREQATGAKDTKPMGRSGATSRKALETLRRVGDGVQRNHETAFQGMLRKLDIKNEDDVKSLSRVMIHVFSDGVTNWGRIVTLISFGAFVAKHLKTINQESCIEPLAESITDVLVRTKRDWLVKQRGWDGFVEFFHVED
Molecule B1 has a Kd [10] of 2 nM.

Molecule Ac-CATQLRRFGDKLNFRQKLLNLISKLFC-NH2 (also: cyclic (cyc_), mode of cyclisation not given here) [cyc_hNOXA (Ac-CATQLRRFGDKLNFRQKLLNLISKLFC-NH2)] has an IC50 (hBfl-1ΔTm(1–149) [6]) of 86 nM and an IC50 (hMcl-1 (172–323)) of 344 nM.

Ac-[code h]ATQLRRFGDKLNFRQKLLN-NH2 [homo_hNOXA (Ac-h…-NH2)] showed an IC50 [7] of 266 nM, an IC50 [8] greater than 1000 nM and an IC50 [9] greater than 1000 nM. For the same molecule, the IC50 (hBfl-1ΔTm(1–149) (human)) was 83 nM.

Work on PRRPRRPRRPRRPRR[Dap](ClAc)IAQELRRIGDEFNAYYARR [130G4] yielded a Kd (hBfl-1ΔTm(1–149) [11]) of 23 nM.

Work on Ac-CATQLRRFGDKLNFRQKLLN-NH2 [hNOXA (Ac-…-NH2)] yielded an IC50 [3] greater than 1000 nM and an IC50 [4] greater than 1000 nM.

B2: binds [12].

Ac-CATQLRRFGDKLN-NH2 [hNOXAs (Ac-…-NH2)] showed an IC50 [3] greater than 1000 nM and an IC50 [4] greater than 1000 nM.

Ac-CATQLRRFGDKLNFRQKLLN-NH2 [hNOXA (Ac-CATQLRRFGDKLNFRQKLLN-NH2)] gave an IC50 (hBfl-1ΔTm(1–149) [6]) of 7.5 nM and an IC50 (hMcl-1 (172–323)) of 228 nM.

With Ac-AELPPEFAAQLRKIGDKVYC-NH2 [NOXA A (Ac-AELPPEFAAQLRKIGDKVYC-NH2)] the IC50 (hBfl-1ΔTm(1–149) [6]) was greater than 1000 nM.

Work on Ac-CATQLRRFGDKLN-NH2 [hNOXAs (Ac-CATQLRRFGDKLN-NH2)] yielded an IC50 (hBfl-1ΔTm(1–149) [6]) of 15 nM and an IC50 (hMcl-1 (172–323)) greater than 1000 nM.

With Ac-AATQLRRFGDKLN-NH2 [C1A_hNOXAs (Ac-AATQLRRFGDKLN-NH2)] the IC50 (hBfl-1ΔTm(1–149) [6]) was greater than 1000 nM and the IC50 (hMcl-1 (172–323)) was greater than 1000 nM.

[Dap](ClAc)IAQELRRIGDEFNAYYARR [130E7] gave a Kd (hBfl-1ΔTm(1–149) [11]) of 2.6 nM.
